Test results reported in PubChem BioAssay AID652011 (Sanford-Burnham Center for Chemical Genomics, 2013).
Values joined by “and” are separate entries in the source; they are usually repeats but may differ in a detail not shown here. Equal values may be shown once.

biological target: Hypoxia-inducible factor 1-alpha (Homo sapiens) (UniProt Q16665); assay: HIF reporter inhibition across pancreatic and renal lines – cell-based, luminescence, MIAPaCa-2, 786-0, panel, SAR follow-up (AID 652011); settings: MIAPaCa-2/PANC HIF reporter, luciferase luminescence, desferoxamine, overnight, HIF1a, run 2; at 99 µM (top of the series)
Procedure, shortened: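 Detection: luminescence, One-Glo; Reagent: desferoxamine; Incubation: overnight seeding and compound exposure, 37 °C, 5% CO2, 10-min detection.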

Hypoxia-inducible factor 1-alpha (Homo sapiens), sequence (Q16665 whole entry, looked up): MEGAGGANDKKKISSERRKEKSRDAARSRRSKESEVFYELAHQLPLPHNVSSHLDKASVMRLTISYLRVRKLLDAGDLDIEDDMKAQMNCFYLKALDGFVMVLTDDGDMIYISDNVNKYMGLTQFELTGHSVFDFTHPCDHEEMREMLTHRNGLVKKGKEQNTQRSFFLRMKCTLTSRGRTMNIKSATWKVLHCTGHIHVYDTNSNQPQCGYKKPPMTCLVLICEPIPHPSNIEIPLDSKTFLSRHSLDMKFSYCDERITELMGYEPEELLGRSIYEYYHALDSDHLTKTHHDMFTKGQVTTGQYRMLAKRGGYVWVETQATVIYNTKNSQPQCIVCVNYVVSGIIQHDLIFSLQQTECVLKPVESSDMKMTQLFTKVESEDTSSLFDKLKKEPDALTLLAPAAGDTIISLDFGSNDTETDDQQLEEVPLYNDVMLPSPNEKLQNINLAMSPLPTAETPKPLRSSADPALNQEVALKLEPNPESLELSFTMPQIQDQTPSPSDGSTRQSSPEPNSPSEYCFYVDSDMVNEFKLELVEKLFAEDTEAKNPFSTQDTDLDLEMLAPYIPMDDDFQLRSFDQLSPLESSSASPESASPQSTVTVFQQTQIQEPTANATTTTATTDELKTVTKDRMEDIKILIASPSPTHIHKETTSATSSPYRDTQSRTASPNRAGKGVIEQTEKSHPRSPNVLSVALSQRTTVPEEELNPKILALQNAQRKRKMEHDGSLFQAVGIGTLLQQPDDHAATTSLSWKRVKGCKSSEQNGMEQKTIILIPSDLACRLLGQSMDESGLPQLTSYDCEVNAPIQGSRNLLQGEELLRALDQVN

Going from CCCCc1ccc(-c2noc(CCC(=O)NC)n2)cc1 to CCCCc1ccc(-c2noc(CCC(=O)NCC)n2)cc1, the inhibition rises from 9.8% to 17.4%.

Compared with CCNC(=O)CCc1nc(-c2ccccc2Cl)no1, CCNC(=O)CCc1nc(-c2ccccc2C)no1 is lower in inhibition: -3.81% for the first, -28.2% for the second.

First: CCNC(=O)CCc1nc(-c2cccc(OC)c2)no1
Second: CCNC(=O)CCc1nc(-c2cccc(F)c2)no1
The inhibition of the first is higher: -31.4% for the first, -31.8% for the second.

Going from CC(C)(C)c1ccc(-c2noc(CCC(=O)NC3CCC3)n2)cc1 to CC(C)(C)c1ccc(-c2noc(CCC(=O)NC3CC3)n2)cc1, the inhibition falls from 54.4% to -29.7%.

Compared with CCOc1ccc(-c2noc(CCC(=O)NC)n2)cc1, CCc1ccc(-c2noc(CCC(=O)NC)n2)cc1 is lower in inhibition: -24% for the first, -34.1% for the second.

Compared with CC(C)(C)c1ccc(-c2noc(CCC(=O)NC3CCCCC3)n2)cc1, CC(C)(C)c1ccc(-c2noc(CCC(=O)NC3CCCC3)n2)cc1 is higher in inhibition: 55.9% for the first, 81.4% for the second.

Compared with CCNC(=O)CCc1nc(-c2ccc(C(C)C)cc2)no1, CC(C)c1ccc(-c2noc(CCC(=O)NC(C)(C)C)n2)cc1 is higher in inhibition: -15.6% for the first, 38.8% for the second.

First: CCCCc1ccc(-c2noc(CCC(=O)NC(C)(C)C)n2)cc1
Second: CCCCc1ccc(-c2noc(CCC(=O)NC(C)CC)n2)cc1 (stereo unspecified)
The inhibition of the first is higher: 93% for the first, 58.1% for the second.

Compared with C=CCNC(=O)CCc1nc(-c2ccc(C(C)(C)C)cc2)no1, CCCNC(=O)CCc1nc(-c2ccc(C(C)(C)C)cc2)no1 is lower in inhibition: 34.7% for the first, 9.39% for the second.

Compared with CCC(C)NC(=O)CCc1nc(-c2ccc(C(C)(C)C)cc2)no1 (stereo unspecified), CC(C)CNC(=O)CCc1nc(-c2ccc(C(C)(C)C)cc2)no1 is higher in inhibition: -28.9% for the first, 2.19% for the second.

First: CC(C)(C)c1ccc(-c2noc(CCC(=O)O)n2)cc1
Second: CC(C)(C)c1ccc(-c2noc(CCC(=O)N3CCOCC3)n2)cc1
The inhibition of the first is higher: 94.9% for the first, -1.55% for the second.

Going from COc1cccc(NC(=O)CCc2nc(-c3ccc(C(C)(C)C)cc3)no2)c1 to CNC(=O)CCc1nc(-c2ccc(F)cc2)no1, the inhibition falls from 81.2% to -36.7%.

First: CCc1ccc(-c2noc(CCC(=O)NC(C)CC)n2)cc1 (stereo unspecified)
Second: CCNC(=O)CCc1nc(-c2ccc(CC)cc2)no1
The inhibition of the first is higher: -24.3% for the first, -31.3% for the second.

Compared with O=C(CCc1nc(-c2ccccc2)no1)NC1CC1, CC(C)c1ccc(-c2noc(CCC(=O)NC3CC3)n2)cc1 is higher in inhibition: -23.4% for the first, -9.97% for the second.

CNC(=O)CCc1nc(-c2ccc(Cl)cc2)no1 was tested, and the inhibition was -33.8%.

In the case of CC(C)(C)c1ccc(-c2noc(CCC(N)=O)n2)cc1, the inhibition is reported as 31.2% and -6.5%.
With CNC(=O)CCc1nc(-c2ccccc2)no1 the inhibition was -20.8% and 17.9%.
